Measured values published in ChEMBL document CHEMBL1212893, “Antiplasmodial triterpenoids from the fruits of neem, Azadirachta indica” (J Nat Prod, 2010).

How the values were obtained:
[1] = system: Plasmodium falciparum; assay: Antiplasmodial activity against chloroquine-sensitive Plasmodium falciparum D10 after 72 hrs by LDH assay; format: functional, organism-based; conditions: D10, 72 h
Procedure, shortened: (§1)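 P. falciparum grown in human A+ red cells at 5% hematocrit in RPMI 1640 with 1% AlbuMaxII, 0.01% hypoxanthine, 20 mM Hepes and 2 mM glutamine, at 37 °C under 1% O2/5% CO2/94% N2. Compounds dissolved in water or DMSO and diluted in medium. Growth read by pLDH. Values are mean ± SD of three experiments run in duplicate.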

[2] = system: Plasmodium falciparum; assay: Antiplasmodial activity against chloroquine-resistant Plasmodium falciparum W2 after 72 hrs by LDH assay; format: functional, organism-based; conditions: W2, 72 h; procedure, shortened: as §1

SMILES	IC50 [1] [µM]	IC50 [2] [µM]
CC(=O)O[C@@H]1C[C@H]2C(C)(C)C(=O)C=C[C@]2(C)[C@H]2CC[C@]3(C)C(=CC(=O)[C@H]3c3ccoc3)[C@@]21C [AZADIRADIONE]	5.96	3.4
CC(=O)O[C@@H]1C[C@H]2C(C)(C)C(=O)C=C[C@]2(C)[C@H]2CC[C@]3(C)C(=CC[C@H]3c3ccoc3)[C@@]21C [AZADIRONE]	1.63	1.21
CC1(C)C(=O)C=C[C@]2(C)[C@H]3CC[C@@]4(C)[C@H](c5ccoc5)OC(=O)[C@H]5O[C@]54[C@]3(C)[C@H](O)C[C@@H]12 [DEACETYLGEDUNIN]	5.14	3.29
CC(=O)O[C@@H]1C[C@H]2C(C)(C)C(=O)C=C[C@]2(C)[C@H]2CC[C@]3(C)C(=CC(=O)[C@H]3[C@@H]3COC(O)C3)[C@@]21C (some centres undefined) [DESMETHYLLIMOCIN B]	4.8	2.59
CC(=O)O[C@@H]1C[C@H]2C(C)(C)C(=O)C=C[C@]2(C)[C@H]2CC[C@@]3(C)[C@H](c4ccoc4)C(=O)[C@H]4O[C@]43[C@@]21C [EPOXYAZADIRADIONE]	3.3	2.16
CC(=O)O[C@@H]1C[C@H]2C(C)(C)C(=O)C=C[C@]2(C)[C@H]2CC[C@@]3(C)[C@H](c4ccoc4)OC(=O)[C@H]4O[C@]43[C@@]21C [GEDUNIN]	–	1.31
CC(=O)O[C@H]1CC(=O)C(C)(C)[C@@H]2C[C@@H](OC(C)=O)[C@@]3(C)C4=CC[C@@H]([C@@H]5COC(O)C5)[C@]4(C)CC[C@@H]3[C@@]12C (some centres undefined) [NEEMFRUITIN A]	2.82	1.74
CC(=O)O[C@H]1O[C@@H]([C@@H]2OC2(C)C)C[C@H]1[C@@H]1CC=C2[C@]3(C)[C@H](O)C[C@H]4C(C)(C)C(=O)C=C[C@]4(C)[C@H]3CC[C@]21C [NEEMFRUITIN B]	9.49	9.98
CC(=O)O[C@@H]1C[C@H]2C(C)(C)C(=O)C=C[C@]2(C)[C@H]2CC[C@]3(C)C(=CC[C@H]3[C@H]3CO[C@@H]([C@H](O)C(C)(C)O)C3)[C@@]21C [PROTOXYLOCARPIN G]	5	2.4
CC(=O)O[C@@H]1C[C@H]2C(C)(C)C(=O)C=C[C@]2(C)[C@H]2CC[C@]3(C)C(=CC[C@H]3[C@H]3COC(O)(C(C)(C)O)[C@H](O)C3)[C@@]21C (some centres undefined) [SPICATIN]	5.4	2.74
